From ChEMBL document CHEMBL1155580, “Chemical constituents of Clausena excavata: isolation and structure elucidation of novel furanone-coumarins with inhibitory effects for tumor-promotion” (J Nat Prod, 2000) come the findings set out here.

What all share (type): cell-based
Series [1] has as its system Raji. The series is described as follows: Inhibition of 12-O-tetradecanoylphorbol-13-acetate-induced EBV-early antigen activation in human Raji cells assessed as EA activation at 3.2 nmol relative to 12-O-tetradecanoylphorbol-13-acetate. The arrangement: scale not given: the % may be the effect or the level left. Particulars: human gammaherpesvirus 4. Put shortly: (§1)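 Raji cells at 10^6 cells/mL resuspended in RPMI 1640 with 10% FCS, 4 mM n-butyric acid as inducer and 32 pmol TPA (20 ng/mL in DMSO), plus test agent in DMSO (32, 16, 3.2 or 0.32 nmol). Held 37 °C for 48 h. EA-positive cells scored blind, at least 500 cells per assay. Values are % of the TPA positive control (100%), ± s.d.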

The test system of series [2] is Raji. The series is described as follows: Inhibition of 12-O-tetradecanoylphorbol-13-acetate-induced EBV-early antigen activation in human Raji cells assessed as EA activation at 0.32 nmol relative to 12-O-tetradecanoylphorbol-13-acetate. Set-up: scale not given: the % may be the effect or the level left. Particulars: human gammaherpesvirus 4. In short, it runs like this:
as §1

Series [3] can be described thus: Cytotoxicity against human Raji cells assessed as cell viability at 32 nmol by trypan blue staining. Particulars: read-out: Activity. Put shortly:
(§2)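 Raji cells grown to 10^6 cells/mL, pelleted and resuspended in RPMI 1640 with 10% FCS, 4 mM n-butyric acid and 32 pmol TPA (20 ng/mL). Test agent added in DMSO at mole ratios to TPA (1000 = 32 nmol, 500 = 16 nmol, 100 = 3.2 nmol, 10 = 0.32 nmol). Incubated 37 °C for 48 h. Viability counted by hemocytometer with Trypan Blue.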

A short description of series [4]: Cytotoxicity against human Raji cells assessed as cell viability at 16 nmol by trypan blue staining. Conditions: read-out: Activity. Put shortly:
as §2

A short description of series [5]: Cytotoxicity against human Raji cells assessed as cell viability at 0.32 nmol by trypan blue staining. Particulars: read-out: Activity. Put shortly:
as §2

In series [6] the test system is Raji. Put plainly: Inhibition of 12-O-tetradecanoylphorbol-13-acetate-induced EBV-early antigen activation in human Raji cells assessed as EA activation at 32 nmol relative to 12-O-tetradecanoylphorbol-13-acetate. Set-up: scale not given: the % may be the effect or the level left. Particulars: human gammaherpesvirus 4. In short, it runs like this: as §1
Series [7] in a line: Cytotoxicity against human Raji cells assessed as cell viability at 3.2 nmol by trypan blue staining. Particulars: read-out: Activity. Put shortly:
as §2

Series [8] has as its system Raji. The series is described as follows: Inhibition of 12-O-tetradecanoylphorbol-13-acetate-induced EBV-early antigen activation in human Raji cells assessed as EA activation at 16 nmol relative to 12-O-tetradecanoylphorbol-13-acetate. Particulars: human gammaherpesvirus 4. Set-up: scale not given: the % may be the effect or the level left. Put shortly: as §1

A value given as a limit tells only on which side of the number the result lay.

Take `C=C1CC(CC(C)(O)C2COc3ccc4ccc(=O)oc4c3O2)OC1=O` (stereo not given) [CLAUSLACTONE A]: the Activity is 85.2% in series [1], 100% in series [2], 26.4% in series [6] and 59.2% in series [8]. Also, the viability at 32 nmol in series [3] was found to be 60%. Besides, the viability at 16 nmol in series [4] is over 80%. In addition, in series [5], the viability at 0.32 nmol was over 80%. In addition, the viability at 3.2 nmol in series [7] is over 80%.
Take `CC1(O)CC(CC(C)(O)C2COc3ccc4ccc(=O)oc4c3O2)OC1=O` (stereo not given) [CLAUSLACTONE B]: the Activity in series [1] amounted to 82.7%; in series [2], 100%; in series [6], 17.1%; in series [8], 50.5%. Besides, in series [3], the viability at 32 nmol is 60%. Besides, the viability at 16 nmol in series [4] was over 80%. In series [5], the viability at 0.32 nmol is over 80%. The viability at 3.2 nmol in series [7] is over 80%.
`CC(O)(CC1CC(O)(CO)C(=O)O1)C1COc2ccc3ccc(=O)oc3c2O1` (stereo not given) [CLAUSLACTONE C]: the Activity was 80.1% in series [1], 95.3% in series [2], 10.3% in series [6] and 46.9% in series [8]. For the same molecule, the viability at 32 nmol in series [3] was found to be 60%. Besides, the viability at 16 nmol in series [4] was over 80%. For the same molecule, the viability at 0.32 nmol in series [5] was over 80%. The viability at 3.2 nmol in series [7] is over 80%.
On to `CC(O)(CC1C=C(CO)C(=O)O1)C1COc2ccc3ccc(=O)oc3c2O1` (stereo not given) [CLAUSLACTONE D], for which the Activity in series [1] worked out at 84.8%; in series [2], 100%; in series [6], 19.6%; in series [8], 52.3%. Further, in series [3], the viability at 32 nmol is 60%. The viability at 16 nmol in series [4] was over 80%. In series [5], the viability at 0.32 nmol was over 80%. Besides, the viability at 3.2 nmol in series [7] was over 80%.
With `C=C1CC(C/C(C)=C/COc2ccc3ccc(=O)oc3c2O)OC1=O` (stereo not given) [CLAUSLACTONE E], the Activity in series [1] was found to be 86.2%; in series [2], 100%; in series [6] it was 22.4%; in series [8] it was 58.8%. Further, the viability at 32 nmol in series [3] turned out to be 60%. Moreover, the viability at 16 nmol in series [4] was over 80%. Further, in series [5], the viability at 0.32 nmol was over 80%. Further, the viability at 3.2 nmol in series [7] is over 80%.
Turning to `C=C1CC(CC2(C)OC2COc2ccc3ccc(=O)oc3c2)OC1=O` (stereo not given) [CLAUSLACTONE F], the Activity was 89.6% in series [1], 100% in series [2], 29.3% in series [6] and 62.7% in series [8]. In addition, the viability at 32 nmol in series [3] was 60%. For the same molecule, the viability at 16 nmol in series [4] was over 80%. Besides, in series [5], the viability at 0.32 nmol is over 80%. In series [7], the viability at 3.2 nmol was over 80%.
Regarding `CC1(O)CC(CC2(C)OC2COc2ccc3ccc(=O)oc3c2)OC1=O` (stereo not given) [CLAUSLACTONE H], the Activity in series [1] was 88.4%; in series [2], 100%; in series [6] it was 25.1%; in series [8], 60.4%. In series [3], the viability at 32 nmol came to 60%. Moreover, in series [4], the viability at 16 nmol is over 80%. The viability at 0.32 nmol in series [5] was over 80%. Besides, in series [7], the viability at 3.2 nmol was over 80%.
With `C/C(=C\COc1ccc2ccc(=O)oc2c1)CC1CC(O)(CO)C(=O)O1` (stereo not given) [CLAUSLACTONE I], the Activity in series [1] was 82.5%; in series [2], 100%; in series [6] it was 20.6%; in series [8], 54.3%. Further, the viability at 32 nmol in series [3] was determined as 60%. Further, the viability at 16 nmol in series [4] was over 80%. Also, the viability at 0.32 nmol in series [5] was over 80%. The viability at 3.2 nmol in series [7] is over 80%.
As to `CC1(CC2C=C(CO)C(=O)O2)OC1COc1ccc2ccc(=O)oc2c1` (stereo not given) [CLAUSLACTONE J], the Activity in series [1] was determined as 85.2%; in series [2], 100%; in series [6], 27.4%; in series [8] it was 65.8%. The viability at 32 nmol in series [3] turned out to be 60%. Moreover, the viability at 16 nmol in series [4] is over 80%. Moreover, the viability at 0.32 nmol in series [5] was over 80%. Besides, the viability at 3.2 nmol in series [7] was over 80%.
Consider `COc1ccc2ccc(=O)oc2c1` [HERNIARIN], for which the Activity in series [1] amounted to 100%; in series [2], 100%; in series [6], 0%; in series [8], 71.7%. Further, the viability at 32 nmol in series [3] was determined as 30%. Further, the viability at 16 nmol in series [4] was 60%. The viability at 0.32 nmol in series [5] was over 80%. For the same molecule, in series [7], the viability at 3.2 nmol was over 80%.
